Experimental data published in publication PMC12215028 (Scientific Reports, 2025).

Experiments:
[1] = test system: A549, H460, H1299, and HCC827 cell lines; assay: MTT assay, statements over all four lines; assay type: cell-based, human; conditions: 48 h
Method in brief: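 H460, H1299 and HCC827 cells were kept in RPMI1640 with 10% FBS at 37 °C and 5% CO₂. A549 cells were plated at 2,500 per well. Cells were exposed to 0–50 µM test compound (final; 3.125–50 µM twofold steps) or DMSO control for 24, 48 and 72 h. MTT was then added for 2 h at 37 °C, formazan was dissolved in DMSO, and OD was read at 570 nm. Data are mean ± standard deviation; IC50 was calculated from viability.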

p-EGFR(Y1068) = assay: Western blot, NSCLC cell lines; assay type: cell-based, human; conditions: A549 and H460 cells; 50 µM
Method in brief: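 Cells were plated at 150,000 per well and treated with test compound or DMSO for 24 h. They were lysed in RIPA buffer with PMSF, DTT, NaF, Na₃VO₄ and protease inhibitors for 30 min on ice, then spun at 13,000 rpm for 30 min at 4 °C. Protein was quantified by Bradford assay and resolved by SDS-PAGE. Blots were probed with secondary antibodies at 1:5000 for 1 h at RT, detected by chemiluminescence and quantified by densitometry.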

A549 cells = assay: Subcutaneous xenograft mouse model; assay type: in vivo, BALB/c-nude male mice; conditions: 30 mg/kg
Method in brief: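 Male BALB/c nude mice aged 6–7 weeks, under isoflurane, received 5 × 10⁶ A549 cells in 50 µL PBS plus 50 µL Matrigel subcutaneously in the flank. Groups of six received vehicle, test compound or reference compound by oral gavage three times weekly for 27 days. Vehicle was Tween 80:PEG400:ethanol:5% glucose 1:6:3:20, at 100 µL per 25 g mouse. Tumors were caliper-measured three times weekly; endpoint was about 1,500 mm³ or distress.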

[2] = test system: A549 xenograft tumor tissue; assay: H&E staining of xenograft tumor tissue; assay type: in vivo, BALB/c-nude male mice; conditions: 30 mg/kg; compared to the vehicle group
Method in brief: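 A549 cells (5 × 10⁶ in PBS plus Matrigel) were implanted subcutaneously into the flank of male nude mice aged 6–7 weeks. Compound was given by oral gavage three times weekly. Paraffin tumor sections were deparaffinized in xylene and rehydrated through graded ethanol. They were stained with hematoxylin for 30 s, differentiated in acid alcohol (0.3% HCl in 70% ethanol) and stained with eosin for 2 min. Sections were then dehydrated, cleared and mounted, and staining was quantified by image analysis.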

p-EGFR = assay: Immunohistochemistry of xenograft tumor tissue; assay type: in vivo, BALB/c-nude male mice; conditions: tumor tissues; compared to the vehicle group
Method in brief: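 Paraffin sections of subcutaneous A549 flank tumors from nude mice were deparaffinized and rehydrated, and peroxidase was blocked with H₂O₂. Antigen retrieval used 0.01 M citrate (pH 6.0) at boiling for 10 min. Sections were blocked in normal goat serum for 1 h at RT, then incubated with anti-p-EGFR (Y1068) at 1:100 overnight at 4 °C. Detection used a biotinylated secondary (1 h, RT), ABC reagent (30 min) and DAB, with hematoxylin counterstain.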

Structure (SMILES): CC(C)=CC(=O)O[C@H]1Cc2cc3ccc(=O)oc3cc2OC1(C)C [decursin]
- cytotoxicity [1]: significant cytotoxicity at 50 µM
- p-EGFR(Y1068) expression levels (p-EGFR(Y1068)): failed to inhibit EGFR phosphorylation
- tumor size at the experimental endpoint (A549 cells; oral gavage three times per week, 27 days, vs vehicle): no statistically significant reduction
- body weight changes (A549 cells; vs control, throughout the experimental period): no significant difference
- tumor cell density (H&E) [2]: did not show a significant difference
- p-EGFR-positive cells / expression (IHC) (p-EGFR): not significantly reduced
